Measurements published in ChEMBL document CHEMBL2150889, “Azetidinyl oxadiazoles as potent mGluR5 positive allosteric modulators” (Bioorg Med Chem Lett, 2012).

Key:
[1] = target: T1, Metabotropic glutamate receptor 5 (Homo sapiens, UniProt P41594); assay: Positive allosteric modulation of human mGluR5 expressed in recombinant HEK293 cells by FLIPR assay; type: cell-based
Procedure, shortened: (§1)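 HEK293 cells recombinantly expressing human mGluR5 were seeded at 2×10^4 cells/well on poly-D-lysine. They were incubated overnight at 37 °C in glutamate/glutamine-free medium, then loaded for 1 h at 37 °C with calcium 5 dye containing 3 U/ml glutamic pyruvic transaminase and 3 mM sodium pyruvate. Calcium flux was read by FLIPR.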

[2] = target: T1, Metabotropic glutamate receptor 5; assay: Negative allosteric modulation of human mGluR5 expressed in recombinant HEK293 cells by FLIPR assay; type: cell-based; conditions: for inhibition: concentration not given here; procedure, shortened: as §1

Row | Structure (SMILES) | EC50 [1] | Emax [1] | IC50 [2] | inhibition [2] | Activity [1]
1 | COC1CCCN(C(=O)N2CC(c3nc(-c4cccc(Cl)c4)no3)C2)C1 (stereo not drawn) | > 10000 nM | -14% | 1830 nM | 80% | –
2 | CC1CCCN(C(=O)N2CC(c3nc(-c4cccc(Cl)c4)no3)C2)C1 (stereo not drawn) | > 10000 nM | 6% | 3400 nM | 69% | –
3 | Cc1ccc(S(=O)(=O)N2CC(c3nc(-c4cccc(C)c4)no3)C2)cc1 | > 10000 nM | 1% | 670 nM | 80% | –
4 | O=C(c1ccc(F)cc1)N1CC(c2nc(-c3cccc(F)c3)no2)C1 | 2400 nM | 40% | > 10000 nM | – | 6%
5 | Cc1cccc(-c2noc(C3CN(C(=O)C4CCOC4)C3)n2)c1 (stereo not drawn) | > 10000 nM | -7% | 1300 nM | 80% | –
6 | O=C([C@@H]1CC2CCC1C2)N1CC(c2nc(-c3cccc(Cl)c3)no2)C1 (stereo partly drawn) | 98 nM | 66% | – | – | –
7 | Cc1cccc(-c2noc(C3CN(C(=O)C4CCC(C)CC4)C3)n2)c1 (stereo not drawn) | 970 nM | 68% | > 10000 nM | – | 49%
8 | O=C([C@@H]1CC2CCC1C2)N1CC(c2nc(-c3cccc(F)c3)no2)C1 (stereo partly drawn) | 100 nM | 110% | – | – | –
9 | Cc1cccc(-c2noc(C3CN(C(=O)C4CCCCC4)C3)n2)c1 | 950 nM | 45% | > 10000 nM | – | 20%
10 | Cc1ccc(C(=O)N2CC(c3nc(-c4cccc(F)c4)no3)C2)cc1 | 6800 nM | 27% | > 10000 nM | – | 30%
11 | Cc1cccc(-c2noc(C3CN(C(=O)c4ccc(Cl)cc4)C3)n2)c1 | 7100 nM | 33% | > 10000 nM | – | 6.3%
12 | O=C(Cc1ccc(F)cc1)N1CC[C@H]1c1nc(-c2cccc(F)c2)no1 | 1200 nM | 29% | > 10000 nM | – | 12%
13 | Cc1cccc(-c2noc(C3CN(S(=O)(=O)c4cccc(C)c4)C3)n2)c1 | > 10000 nM | -4% | 650 nM | 76% | –
14 | Cc1cccc(-c2noc(C3CN(S(=O)(=O)c4ccc(F)cc4)C3)n2)c1 | > 10000 nM | 6% | 950 nM | 74% | –
15 | O=C(c1cccc(F)c1)N1CC(c2nc(-c3cccc(Cl)c3)no2)C1 | > 10000 nM | -12% | 780 nM | 87% | –
16 | O=C(c1ccccc1F)N1CC(c2nc(-c3cccc(Cl)c3)no2)C1 | > 10000 nM | -12% | 670 nM | 86% | –
17 | Cc1cccc(-c2noc(C3CN(S(=O)(=O)c4ccc(Cl)cc4)C3)n2)c1 | > 10000 nM | 3% | 1100 nM | 75% | –
18 | O=C(N1CCCC(F)C1)N1CC(c2nc(-c3cccc(Cl)c3)no2)C1 (stereo not drawn) | 200 nM | 51% | > 10000 nM | – | 81%
19 | O=C([C@@H]1CC2CCC1C2)N1CC(c2nc(-c3ccccc3)no2)C1 (stereo partly drawn) | 400 nM | 88% | – | – | –
20 | CC1CCC(C(=O)N2CC(c3nc(-c4cccc(F)c4)no3)C2)CC1 (stereo not drawn) | 2200 nM | 47% | > 10000 nM | – | 11%
21 | O=C(N1CCCCC1)N1CC(c2nc(-c3cccc(Cl)c3)no2)C1 | 370 nM | 44% | > 10000 nM | – | 87%
22 | Cc1cccc(-c2noc(C3CN(C(=O)C4CCC4)C3)n2)c1 | > 10000 nM | 3% | 1000 nM | 77% | –
23 | O=S(=O)(c1ccc(Cl)cc1)N1CC(c2nc(-c3cccc(Cl)c3)no2)C1 | > 10000 nM | 7% | 170 nM | 79% | –

Row | Structure (SMILES) | EC50 [1] | Emax [1] | IC50 [2] | inhibition [2] | Activity [1]
24 | O=S(=O)(c1ccc(F)cc1)N1CC(c2nc(-c3cccc(Cl)c3)no2)C1 | > 10000 nM | -7% | 130 nM | 85% | –
25 | O=C([C@H]1CC2CCC1C2)N1CC(c2nc(-c3ccccc3)no2)C1 (stereo partly drawn) | 120 nM | 160% | – | – | –
26 | O=C(c1ccc(F)c(F)c1)N1CC(c2nc(-c3cccc(F)c3)no2)C1 | 3200 nM | 35% | > 10000 nM | – | 50%
27 | O=C(C1CCC(F)(F)CC1)N1CC(c2nc(-c3cccc(F)c3)no2)C1 | 520 nM | 53% | > 10000 nM | 11% | –
28 | Cc1cccc(-c2noc([C@@H]3CCN3C(=O)c3ccccc3F)n2)c1 | > 10000 nM | 6.2% | 1800 nM | 58% | –
29 | O=C(C1CCC(C(F)(F)F)CC1)N1CC(c2nc(-c3cccc(Cl)c3)no2)C1 (stereo not drawn) | 1000 nM | 40% | > 10000 nM | – | 5%
30 | Cc1cccc(-c2noc([C@@H]3CCN3C(=O)c3ccc(F)c(F)c3)n2)c1 | 1500 nM | 51% | > 10000 nM | – | 92%
31 | O=C(c1ccc(Cl)cc1)N1CC(c2nc(-c3cccc(F)c3)no2)C1 | 2500 nM | 62% | > 10000 nM | – | 82%
32 | O=C(Cc1cccc(F)c1)N1CC[C@H]1c1nc(-c2cccc(F)c2)no1 | 2400 nM | 52% | > 10000 nM | – | 75%
33 | O=C(C1CCCCC1)N1CC(c2nc(-c3cccc(F)c3)no2)C1 | 1000 nM | 46% | > 10000 nM | – | 19%
34 | Cc1cccc(S(=O)(=O)N2CC(c3nc(-c4cccc(Cl)c4)no3)C2)c1 | > 10000 nM | -2% | 390 nM | 82% | –
35 | O=C(C1CCC1)N1CC(c2nc(-c3cccc(Cl)c3)no2)C1 | > 10000 nM | -7% | 1500 nM | 75% | –
36 | Cc1cccc(-c2noc(C3CN(C(=O)c4ccc(F)cc4)C3)n2)c1 | 1400 nM | 32% | > 10000 nM | 50% | –
37 | CC1CN(C(=O)N2CC(c3nc(-c4cccc(Cl)c4)no3)C2)CC(C)O1 (stereo not drawn) | > 10000 nM | – | 990 nM | 51% | –
38 | Cc1cccc(-c2noc(C3CN(C(=O)c4ccccc4F)C3)n2)c1 | > 10000 nM | 5% | 1400 nM | 64% | –
39 | Cc1cccc(-c2noc(C3CN(C(=O)C4CCC(F)(F)CC4)C3)n2)c1 | 590 nM | 36% | > 10000 nM | – | 3%
40 | Cc1cccc(-c2noc(C3CN(C(=O)C4CCC(C(F)(F)F)CC4)C3)n2)c1 (stereo not drawn) | 1000 nM | 36% | > 10000 nM | 3% | –
41 | CC1CCN(C(=O)N2CC(c3nc(-c4cccc(Cl)c4)no3)C2)CC1 | 865 nM | 66% | > 10000 nM | – | –
42 | O=C(C1CCCO1)N1CC(c2nc(-c3cccc(Cl)c3)no2)C1 (stereo not drawn) | > 10000 nM | -3% | 890 nM | 79% | –
43 | Cc1cccc(-c2noc(C3CN(C(=O)C4CCOCC4)C3)n2)c1 | > 10000 nM | -2% | 1800 nM | 74% | –
44 | Cc1cccc(-c2noc(C3CN(C(=O)C4CCCO4)C3)n2)c1 (stereo not drawn) | > 10000 nM | 3% | 1900 nM | 79% | –
45 | O=C([C@H]1CC2CCC1C2)N1CC(c2nc(-c3cccc(Cl)c3)no2)C1 (stereo partly drawn) | 74 nM | 120% | – | – | –
